One data set addresses BK receptors. Briefly: Radioligand competition binding assay with [3H]BK in rat brain membranes. The conditions noted are these: pH 6.8, rat brain membranes, 1 nM [3H]BK; for IC50: read-out: IC50, BK receptors, [3H]BK. For orientation: In a radioligand displacement assay an active substance lowers the binding of a labelled ligand.
Data set [1] is described as follows: In vitro stability in rat plasma. The data set is classed as in vitro ADME. The conditions noted are these: for half-life: plasma, t1/2 in rat plasma, 37 °C.
A short description of data set [2]: In vitro stability in human plasma. It counts as in vitro ADME. An outline of the steps:
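Test compound stock (50 mg/mL in water) was diluted 5-fold into lithium-heparin human plasma and incubated at 37 °C. Samples were taken at 1, 2, 4, 6, 12 and 24 h, quenched with EtOH and centrifuged. Supernatant was run on C-18 RP-HPLC (10–90% acetonitrile, 40 min). t1/2 = 0.693/b, where b is the slope of ln(fraction parent remaining) versus time. Three independent experiments.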

A short description of data set [3]: Rat plasma stability of 1 with or without protease inhibitors. Particulars: t1/2, rat plasma, calculated after a 4 h incubation. It counts as in vitro ADME. An outline of the steps:
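Test compound was added to rat plasma together with one protease inhibitor (60 nM bestatin, 100 µM chymostatin, 1 mM PMSF, 10 µM captopril or 1 mM EDTA), with all five combined, or with none. Incubation was at 37 °C after 5-fold dilution of the stock. Parent remaining was measured by RP-HPLC after EtOH quench. t1/2 was calculated after 4 h incubation as 0.693/slope of ln(fraction remaining) versus time.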

For data set [4], the system named is naïve rats. The conditions noted are these: naïve animals, i.th.; cited from earlier work.
For data set [5], the system named is SNL rats. Particulars: nerve-injured animals (L5/L6 SNL), i.th., dose-dependent; cited from earlier work.
In data set [6] the test system is naïve rats. As to the kind of experiment: von Frey filament and Infra-Red tests in naïve rats. It counts as in vivo, rat. In a few lines:
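Nonfasted male Sprague-Dawley rats (250–300 g) carried i.th. catheters placed through the atlanto-occipital membrane to lumbar level under ketamine/xylazine (80/12 mg/kg i.p.). Naïve rats received Dyn A-(2–13) with or without test compound (3 nmol/5 µL i.th.). Tests were run every 20 min up to 120 min. Infrared paw withdrawal latency was calibrated to ~20 s on the uninjured paw; von Frey thresholds used the up-down/Dixon method. One-way ANOVA, p ≤ 0.05.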

The subject of data set [7] is SNL rats. Briefly: Hypersensitivity tests in L5/L6 spinal nerve ligation. It counts as in vivo, rat. Particulars: i.th. An outline of the steps: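 L5/L6 spinal nerve-ligated male Sprague-Dawley rats (250–300 g, nonfasted) with lumbar-level i.th. catheters received test compound or vehicle at 3 nmol/5 µL i.th. Tactile paw withdrawal thresholds were measured against baseline and post-SNL values with von Frey filaments (up-down method, Dixon analysis) every 20 min up to 120 min after injection. One-way ANOVA, significance at p ≤ 0.05.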

[8] abbreviates: i.th. co-administration 3 nmol/5 μL with Dyn A-(2–13) 3 nmol.

SMILES strings stand for the structures.

The term IC50 denotes the concentration that gives 50% inhibition. Usually half-life stands for the time in which the quantity being followed falls by half. For orientation: share remaining means the share of the starting amount still present when the sample was taken. `CC[C@H](C)[C@H](NC(=O)[C@H](CCCNC(=N)N)NC(=O)[C@H](CC(C)C)NC(=O)[C@@H](N)Cc1ccccc1)C(=O)N[C@@H](CCCNC(=N)N)C(=O)N1CCC[C@H]1C(=O)N[C@@H](CCCCN)C(=O)O` [compound 1, H-Phe-Leu-Arg-Ile-Arg-Pro-Lys-OH]: the “log[IC50], BK receptors, [3H]BK” value at BK receptors was −6.83 ± 0.09. At BK receptors, the IC50 came out at 0.15 µM. Also, the “time to complete degradation” value in data set [1] (rat plasma incubation) is at most 4 h. Further, the half-life in data set [1] (rat, 24 h study) was under 1 h; in data set [2] (human, plasma), 144 min; in data set [3] (60 nM bestatin), 48 min; in data set [3] (1 mM EDTA), 48 min; in data set [3] (1 mM PMSF), 48 min. In addition, the share remaining at 24 h, 10 mg/mL amounted to 0% in data set [1] (rat, rat plasma) and 0% in data set [2] (human, human plasma). The molecule further came in with a time to degradation in data set [2] (human plasma incubation) of at most 4 h. Further, the “Dyn A-induced hyperalgesia and motor impairments” value in the data set with naïve rats [4] is “block Dyn A-induced hyperalgesia and motor impairments”. The “thermal hyperalgesia and mechanical hypersensitivity” value with SNL rats [5] is “reverse thermal hyperalgesia and mechanical hypersensitivity”.
`CC[C@H](C)[C@H](NC(=O)[C@H](CCCNC(=N)N)NC(=O)[C@@H](CC(C)C)NC(=O)[C@@H](N)Cc1ccccc1)C(=O)N[C@@H](CCCNC(=N)N)C(=O)N1CCC[C@H]1C(=O)N[C@@H](CCCCN)C(=O)O` [compound 16, H-Phe-D-Leu-Arg-Ile-Arg-Pro-Lys-OH]: at BK receptors, the “log[IC50], BK receptors, [3H]BK” value was −6.90 ± 0.23 and the IC50 is 0.13 µM. Moreover, the “increase in stability in plasma compared to that of 1” value in data set [1] was 229 fold. Also, the “Intact (%)” value in data set [1] (rat plasma, after a 24 h incubation) is given as “more than 95%”. In data set [1] (rat, calculated from a 5 day stability test), the half-life was 160 h. For the same molecule, in data set [1] (rat, rat plasma), the fraction remaining at 24 h, 10 mg/mL was found to be 99 ± 9% and the amount remaining at 120 h, 10 mg/mL is 66%. In addition, in data set [2] (human plasma, after a 24 h incubation), the “Intact (%)” value is on record as “more than 95%”. In data set [2] (human, human plasma), this molecule had a share remaining at 24 h, 10 mg/mL of 99 ± 10%. In the data set on naïve rats [6] (setting [8]), the “Dyn A-(2–13)-induced tactile hypersensitivity (von Frey filament test)” value is “blocked” and the “Dyn A-(2–13)-induced thermal hypersensitivity (Infra-Red test)” value is “blocked”. In the data set with naïve rats [6] (i.th., 3 nmol/5 μL), the “time of maximal paw withdrawal threshold and latency after injection” value came out at 40 min. The “nerve injury-related tactile hypersensitivity” value in the data set with SNL rats [7] is given as “modulated”.

(Values after publication PMC5689068 (ACS chemical neuroscience, 2016).)
